Results on one compound are retold here after ChEMBL document CHEMBL5661977, “BI 6727, a Polo-like kinase inhibitor with improved pharmacokinetic profile and broad antitumor activity” (Clin Cancer Res, 2009).

One series relates to BRO melanoma cell line. Description: Antimitotic activity against human BRO melanoma cell line assessed as inhibition of cell proliferation incubated for 72 hrs by Alamar blue based fluorescence spectrophotometric analysis. It counts as functional. On the technique in general: The colour change of resazurin is a common sign of viable cells or microbes.
In a further series the test system is HL-60. In words: Antimitotic activity against human HL-60 cells assessed as inhibition of cell proliferation incubated for 72 hrs by Alamar blue based fluorescence spectrophotometric analysis. It counts as functional. Particulars: HL-60, 72 h. The gist of the method:
(§1)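 Cancer cell lines were cultured per supplier instructions and exposed to various inhibitor concentrations for 72 h. Growth was read as Alamar blue conversion by fluorescence. EC50 (50% growth inhibition) was extrapolated from the dose-response curve fit.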

The subject of another series is THP-1. In words: Antimitotic activity against human THP-1 cells assessed as inhibition of cell proliferation incubated for 72 hrs by Alamar blue based fluorescence spectrophotometric analysis. The class given is functional. Particulars: THP-1, 72 h. A digest of the protocol: as §1
The subject of a further series is Raji. Description: Antimitotic activity against human Raji cells assessed as inhibition of cell proliferation incubated for 72 hrs by Alamar blue based fluorescence spectrophotometric analysis. The class given is functional. The gist of the method: as §1
The subject of series [1] is NCI-H460. Description: Antimitotic activity against human NCI-H460 cells assessed as cell cycle block in G2-M phase measuring by accumulation of 4N DNA content at 100 nmol/L incubated for 24 hrs by PI staining based flow cytometric analysis. The class given is functional. The gist of the method: (§2)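 Log-phase NCI-H460 cells were treated with 0.1% DMSO or inhibitor (dose series for 24 h; 100 nmol/L time course at 0, 24, 48, 72 h). Cells were fixed in 80% ethanol, permeabilized with 0.25% Triton X-100 for 5 min, then given 0.1% RNase plus 10 µg/mL propidium iodide for 20 min at RT. DNA content was read by flow cytometry.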
A general note: In flow cytometry, cells or beads pass a laser one at a time.

The subject of series [2] is NCI-H460. In words: Antimitotic activity against human NCI-H460 cells assessed as G2-M arrest with apoptosis at 100 nmol/L incubated for 24 hrs by PI staining based flow cytometric analysis. It counts as functional, cell-based. The gist of the method:
as §2

Series [3] concerns NCI-H460. In words: Induction of apoptosis in human NCI-H460 cells assessed as cleaved PRAP fragment level at 100 nmol/L incubated for 24 hrs by westernblot analysis. The class given is functional, cell-based. A digest of the protocol:
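Exponentially growing NCI-H460 cells treated with compound or DMSO control for 24 or 48 h, then harvested. Cleaved PARP fragment detected by Western blot.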

The nature of series [4]: Volume of distribution at steady state in Wistar rat at 10 mg/kg, iv by HPLC-MS/MS analysis. It counts as ADME, organism-based. Particulars: in vivo, read-out: Vdss. A digest of the protocol: (§3)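 Male Wistar Crl:WI (Han) rats, n = 4, given a single 5-min i.v. infusion. BI 6727 measured in EDTA plasma at various times after the infusion started, by HPLC-MS/MS with internal standard. Parameters came from noncompartmental analysis. Terminal half-life was taken from the last two time points after i.v. dosing.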

Series [5] can be described thus: Half life in Wistar rat at 10 mg/kg, iv by HPLC-MS/MS analysis. It counts as ADME, organism-based. As to conditions: in vivo. The gist of the method: as §3
Series [6] in a line: Cmax in Wistar rat at 30 mg/kg, po by HPLC-MS/MS analysis. The class given is ADME, organism-based. As to conditions: in vivo. The gist of the method:
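Single oral gavage of BI 6727 suspended in 0.5% hydroxyethyl-cellulose (10 mL/kg) to female nude mice or male Wistar rats. EDTA plasma levels measured over time by HPLC-MS/MS with internal standard. AUC0-24 by trapezoidal rule. Parameters from noncompartmental analysis.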

A short description of series [7]: AUC (0-24hrs) in Wistar rat at 30 mg/kg, po by HPLC-MS/MS analysis. The class given is ADME, organism-based. Particulars: in vivo. A digest of the protocol:
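Single oral dose to female nude mice or male Wistar rats. EDTA plasma was collected over 24 h and quantified by LC-MS/MS after extraction with internal standard. AUC0-24 was calculated from the concentration-time profile by the trapezoidal rule using noncompartmental analysis.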

Series [8] in a line: Cmax in BomTac:NMRI-Foxn1nu mouse at 35 mg/kg, iv by HPLC-MS/MS analysis. The class given is ADME, organism-based. Particulars: in vivo. The gist of the method: (§4)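 Female nude mice, n = 3, single i.v. dose (vehicle 0.1 N HCl diluted with 0.9% NaCl, 10 mL/kg). BI 6727 measured in EDTA plasma at several times by HPLC-MS/MS with internal standard. Parameters came from noncompartmental analysis. Terminal half-life was taken from the last two time points after i.v. dosing.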

A short description of series [9]: Clearance in BomTac:NMRI-Foxn1nu mouse at 35 mg/kg, iv by HPLC-MS/MS analysis. The class given is ADME, organism-based. As to conditions: in vivo. The gist of the method:
as §4

Series [10] has as its system HCT-116. Description: Antitumor activity against human HCT-116 cells xenografted in BomTac:NMRI-Foxn1nu mouse assessed as T/C at 15 mg/kg, iv administered twice a week upto 6 weeks relative to control. It counts as functional. The gist of the method: (§5)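 Female nude mice bore s.c. HCT 116 (2×10^6 cells), NCI-H460 (1×10^6 cells) or serially transplanted CXB1 tumor pieces. At ~50–100 mm³, mice were randomized into groups of 10 and dosed i.v. (0.1 N HCl/saline) or by gavage (0.5% hydroxyethyl-cellulose) at 10 mL/kg. Calipers read thrice weekly, volume = length×width²×π/6. T/C from median volumes on the last day.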
(In general: In xenograft studies the graft and the host belong to different species.)

Series [11] deals with HCT-116. In words: Antitumor activity against human HCT-116 cells xenografted in BomTac:NMRI-Foxn1nu mouse assessed as T/C at 30 mg/kg, iv administered once a week upto 6 weeks relative to control. The class given is functional. The gist of the method: as §5
Series [12] relates to HCT-116. In words: Antitumor activity against human HCT-116 cells xenografted in BomTac:NMRI-Foxn1nu mouse assessed as T/C at 50 mg/kg, po administered once a week upto 6 weeks relative to control. The class given is functional. A digest of the protocol: as §5
In series [13] the test system is HCT-116. Description: Antitumor activity against human HCT-116 cells xenografted in BomTac:NMRI-Foxn1nu mouse assessed as T/C at 25 mg/kg, po administered twice a week upto 6 weeks relative to control. It counts as functional. The gist of the method: as §5
Series [14] relates to NCI-H460. Description: Antitumor activity against human NCI-H460 cells xenografted in BomTac:NMRI-Foxn1nu mouse assessed as T/C at 70 mg/kg, po administered once a week upto 6 weeks relative to control. The class given is functional. The gist of the method: as §5
Series [15] is described as follows: AUC (0 to 24 hrs) in human NCI-H460 cells xenografted in BomTac:NMRI-Foxn1nu mouse at 10 mg/kg, po administered daily upto 6 weeks by HPLC-MS/MS analysis. Particulars: in vivo, 1008 h. The class given is ADME, organism-based.
The test system of series [16] is HCT-116. Description: Antitumor activity against human HCT-116 cells xenografted in BomTac:NMRI-Foxn1nu mouse assessed as tumor growth delay at 20 mg/kg, iv administered twice a week on consecutive days. It counts as functional, organism-based. A digest of the protocol: as §5
The test system of series [17] is HCT-116. Description: Antitumor activity against human HCT-116 cells xenografted in BomTac:NMRI-Foxn1nu mouse assessed as tumor regression at 20 mg/kg, iv administered twice a week on consecutive days. The class given is functional, organism-based. The gist of the method: as §5
Another series concerns Mus musculus. In words: Antitumor against human CXB1 cells xenografted in BomTac:NMRI-Foxn1nu mouse assessed as suppression in tumor growth at 15 mg/kg, iv administered once a week on consecutive days. The class given is functional, organism-based. Particulars: CXB1 cell, in the assay text read “twice a week” for “once a week”. A digest of the protocol: as §5
In series [18] the test system is HCT-116. Description: Antitumor activity against human HCT-116 cells xenografted in BomTac:NMRI-Foxn1nu mouse assessed as the number of apoptotic cells in small intestine at 40 mg/kg, iv. It counts as functional, organism-based. A digest of the protocol: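 Female nude mice bore s.c. HCT 116 tumors (~200 mm³) and received a single i.v. 40 mg/kg dose or vehicle (n=3 per group per time). Tumor, small intestine and large intestine were taken at 6, 24 and 48 h. Frozen sections were stained for pSer10 histone H3 (immunoperoxidase) or by TUNEL. Positive area was calculated as % of tumor cell area; Student's t test.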

Activity calls are given as the source filed them. The rule behind the calls is not given here.

The term EC50 denotes the midpoint of the concentration-response curve. A word on the half-life: it is the time in which the quantity being followed falls by half. Low readings indicate rapid decline, high ones slow decline. As a reminder, the Cmax is the highest concentration seen after dosing. A word on the AUC(0-t): it is exposure summed from dosing to a finite time, without extrapolation to infinity. High values mean high exposure, low ones low exposure. In general, clearance refers to the rate of elimination divided by the concentration. Low readings indicate inefficient removal, high ones efficient removal. As a reminder, the T/C is the ratio of treated to control. Broadly, the AUC is concentration integrated over time. High values mean high exposure, low ones low exposure. On to `CC[C@@H]1C(=O)N(C)c2cnc(Nc3ccc(C(=O)N[C@H]4CC[C@H](N5CCN(CC6CC6)CC5)CC4)cc3OC)nc2N1C(C)C` [VOLASERTIB], for which the EC50 came to 11 nM in the series with BRO melanoma cell line, 32 nM in the series with HL-60, 36 nM in the series on THP-1 and 37 nM in the series on Raji. In addition, the outcome in the series on NCI-H460 [1], in the series with NCI-H460 [2], in the series with NCI-H460 [3], in the series with HCT-116 [16], with HCT-116 [17] and in the series with Mus musculus was Active. Also, the Vd in series [4] amounted to 22 L/kg. Moreover, the half-life in series [5] is 54 h. Besides, the Cmax in series [6] is 2.2 µM; in [8], 7.1 µM. The compound further yielded an exposure AUC(0-t) in [7] of 34 µM·h. Besides, in series [9], the clearance was found to be 10 mL/min/kg. In addition, the T/C in the series on HCT-116 [10] is listed as 1%; in the series with HCT-116 [11], 3%; with HCT-116 [12], 2%; in the series with HCT-116 [13], 2%; in the series with NCI-H460 [14], 20%. For the same compound, the AUC in series [15] is 61 µM·h. In the series with HCT-116 [18], the outcome was inactive.
